Assay outcomes: PubChem BioAssay, several laboratories
Lipid droplet – modulators of hepatic lipid droplet formation; AML12 mouse hepatocytes, oleate lipid droplets, BODIPY imaging; inhibition, % at 6.5 µM; 240,000 tested, 0.4% active; AID 1656;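 active = lipid droplet intensity inhibited by at least 50%, with more than 500 cells counted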
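Assay system: AML12 hepatocytes (mouse); Probe or stimulus: oleic acid at 100 µM to induce lipid droplet formation; Dosing: compound at 6.5 µM only; Schedule: compound with oleate, overnight; Detection: fluorescence imaging, 20x objective, two fields per well; Measure: % inhibition of lipid droplet signal.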
697 NFkB inh – lowers PMA/ionomycin-induced NF-kB signal in 697 B cells; 697 B-cell NF-kB luciferase reporter, 16 h; inhibition, % at 4 µM; 330,000 tested, 0.33% active; in the data active = inhibition above about 35%
aSyn 5UTR inh – MLPCN primary screen, SNCA 5' untranslated region; 300,000 tested, 0.82% active; alpha-synuclein 5'UTR reporter, inhibitor activity; inhibition, % (tested at 7.5 µM); in the data active = inhibition above about 60%;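 note: H4 neuroglioblastoma cells stably carrying SNCA 5'UTR luciferase fusion; 0% = DMSO wells and 100% = positive control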
H9c2 TAG inh – reduces triacylglycerol accumulation in H9c2 cells; Nile Red lipid (TAG) fluorescence; cells loaded with 200 µM oleic acid; 230,000 tested, 0.66% active; inhibition, % at 12.5 µM; AID 651582;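 active = pattern-corrected inhibition of lipid staining of at least 50% with the nuclear-stain viability signal not falling by more than 50%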;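 note: 0% = DMSO wells and 100% = triacsin C control wells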
APP 5UTR inh – APP translation inhibition. 190,000 tested, 0.82% active. SH-SY5Y APP 5'UTR-luciferase reporter, luminescence. inhibition, % at 2 µM;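 active = inhibition above a set limit, derived from the sample mean plus 3 SD, cut at about 45% in these data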
Jurkat NFkB inh – inhibitors of the PMA/ionomycin-induced NF-kB reporter in Jurkat cells. PMA/ionomycin-induced NF-kB luciferase reporter, luminescence. inhibition, % at 4 µM. 330,000 tested, 0.53% active; in the data active = inhibition above about 50%
H9c2 TAG conf – confirmation of triacylglycerol accumulation inhibitors; 990 tested, 71% active; inhibition, % at 12.5 µM; shares compounds with H9c2 TAG inh; AID 651629; H9c2 lipid accumulation, Nile Red fluorescence; cells loaded with 200 µM oleic acid;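 active = mean inhibition across replicates of 40% or more; inactive = mean inhibition below 40%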;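 note: plate controls were DMSO only wells for no effect and Triacsin C treated wells for full effect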
Starred values were filed as active, the others as inactive; ? = inconclusive; · = no result given; ! = not confirmed by another sample. The list is not random: actives were taken first. Their share in the collection is about 1.9%.

SMILES | Lipid droplet | 697 NFkB inh | aSyn 5UTR inh | H9c2 TAG inh | APP 5UTR inh | Jurkat NFkB inh | H9c2 TAG conf
Nc1ccc(C#Cc2c(-c3ccsc3)oc3ccc(N4CCOCC4)cc23)cc1 | · | -50.6 | -167.8 | 50.9* | · | -50.3 | 53.0*
CSc1cc(-c2ccccc2)n(Cc2c(Cl)cccc2Cl)c(=O)c1C#N | 7.6 | -25.3 | -51.0 | 58.0* | 4.7 | 42.7 | 68.0*
O=C(O)CC1(CC(=O)Nc2cc(C(F)(F)F)cc(C(F)(F)F)c2)CCCCC1 | 4.8 | 17.2 | 13.8 | 93.8* | · | 16.9 | -9.7
CCCCCC(=C/c1ccccc1)/C=N/Nc1ccc(S(=O)(=O)N2CCOCC2)cc1[N+](=O)[O-] | · | · | · | 82.9* | · | · | 81.0*
O=C1C=CC(O)C2(CO)OC12 (stereo unspecified) | · | · | · | 80.6* | · | · | 86.3*
Cc1cc(N2CCOCC2)nc2ccc(NC(=O)C3CCC(C)CC3)cc12 (stereo unspecified) | · | -18.1 | -15.4 | 53.9* | -8.5 | -5.2 | 37.2
CNC(=S)N(CCCN(C)C)Cc1cc2cc3c(cc2[nH]c1=O)OCCO3 | 4.6 | -9.0 | -8.8 | 0.4 | · | -4.1 | ·
Cc1noc(C)c1NC(=O)N(C)C[C@@H]1OCc2cn(nn2)CCCC(=O)N([C@H](C)CO)C[C@H]1C | · | · | · | -1.6 | · | · | ·
O=C(/C=C/c1ccc(F)cc1)NC(=S)Nc1ccccc1 | 18.0 | -3.1 | 0.2 | · | · | -2.6 | ·
COC(=O)C1=C(C)N(Cc2ccccc2)C(=NCC(C)C)N[C@H]1c1cccc(F)c1 | · | -2.9 | · | 92.5* | · | -2.2 | 73.0*
Oc1ccc(C[C@H]2CNC(=S)N2CC2CCCN2C[C@H](Cc2ccc(O)cc2)N2C[C@H](Cc3ccc(O)cc3)N(CC3CCCCC3)C2=S)cc1 (stereo partly specified) | · | · | · | 75.4* | · | · | 72.8*
COc1ccc(Cc2nnc(NC(=O)c3ccc(OC)c(OC)c3)s2)cc1 | -10.8 | -22.2 | 15.7 | -9.0 | · | 18.3 | ·
COCCNC(=O)C[C@H]1C[C@H]2c3cc(NS(=O)(=O)c4ccc(F)cc4)ccc3O[C@H]2[C@H](CO)O1 | · | · | · | -1.2 | · | · | ·
COc1cc(NC(=O)Nc2nc(C(N)Cc3ccc(C(F)(F)F)cc3)cs2)cc(OC)c1OC (stereo unspecified) | · | · | · | 87.5* | · | · | 98.6*
N#CCC(=O)N/N=C/c1cn(Cc2ccc(Cl)c(Cl)c2)c2ccccc12 | -3.1 | 18.7 | ? | 73.3* | · | 7.6 | 58.5*
O=C(/C=C/Sc1ccc(C(F)(F)F)cn1)c1ccccc1 | 16.8 | -43.9 | -72.4 | 50.1* | · | 25.8 | 45.1*
Nc1ccc(C=C2C=Cc3ccccc32)cc1 | · | · | · | 11.8 | · | · | ·
C/C(=N\NC(=O)CCCNc1ccccc1)c1ccncc1 | -0.5 | -11.7 | 5.3 | 7.1 | -8.2 | -7.4 | ·
COCCCn1c(C(=O)Nc2ccc3c(c2)OCO3)cc2c(=O)n3cccc(C)c3nc21 | · | · | · | 69.4* | · | · | 27.9
O=C(Nc1cc(Cl)ccc1-n1cncn1)c1cc(S(=O)(=O)N2CCOCC2)ccc1F | 26.6 | 0.6 | 9.3 | 5.7 | · | 19.5 | ·
CC(C)(C)c1ccc(/C=N/NC(=O)Cc2c[nH]c3ccccc23)cc1 | 16.9 | -9.4 | 34.4 | 57.8* | -2.7 | -16.9 | 42.2*
NC(N)=Nc1ccc(C=C2C=Cc3ccccc32)cc1 | · | · | · | 60.2* | · | · | 61.0*
Cc1ccc(C(O)c2ncc(-c3ccc(C(F)(F)F)cc3)[nH]2)cc1F (stereo unspecified) | · | · | · | -16.1 | · | · | ·
Cc1ccc(N/N=C(\C#N)C(=N)N2CCCCC2)cc1 | 2.2 | -159.9 | -91.2 | 11.7 | · | -124.8 | ·
O=C(Nc1ccc(-c2csc(Nc3cccc(C(F)(F)F)c3)n2)cc1)c1ccccc1 | 11.3 | -5.6 | 13.6 | 51.3* | · | 21.2 | 62.9*
SMILES | Lipid droplet | 697 NFkB inh | aSyn 5UTR inh | H9c2 TAG inh | APP 5UTR inh | Jurkat NFkB inh | H9c2 TAG conf
COc1ccc(N2CCN(C(=O)NC(=O)c3ccc(Cl)cc3)CC2)cc1 | -7.4 | 15.5 | 22.5 | 1.0 | · | -10.5 | ·
OC(c1ccc(Cl)c(Cl)c1)c1ncc(-c2ccccc2C(F)(F)F)[nH]1 (stereo unspecified) | · | · | · | -20.0 | · | · | ·
COC(=O)c1sc(NC(=O)c2cccc([N+](=O)[O-])c2)c(C(N)=O)c1C | 10.9 | 12.7 | 28.0 | · | -3.3 | 2.6 | ·
CN1CCN(c2ccc([N+](=O)[O-])cc2C(=O)c2ccc(Cl)cc2)CC1 | -5.7 | -38.1 | 36.8 | 53.8* | 6.1 | 46.1 | 49.5*
CCN1CCN(Cc2ccc(NC(=O)c3cc(NC(=O)c4cc5cccc(OC)c5o4)cc(OC)c3)cc2C(F)(F)F)CC1 | 7.3 | -7.5 | 28.1 | 59.8*! | · | -9.5 | 68.5*
C[C@@H]1CN([C@@H](C)CO)C(=O)c2cccc(NC(=O)C3CCCCC3)c2O[C@@H]1CN(C)Cc1ccc(Cl)c(Cl)c1 | · | 8.8 | · | 54.5* | · | 3.1 | 70.0*
Cc1nn2c(N3CCCC3)cc(C(C)C)nc2c1-c1ccccc1 | · | -7.2 | 35.6 | 72.2* | -3.8 | -4.3 | 59.0*
Cn1ccnc1/C(=N\NC(=O)c1ccccc1)c1cccc([N+](=O)[O-])c1 | -14.4 | 14.7 | 12.6 | 8.4 | -11.1 | -12.9 | ·
O=C(Nc1nc(-c2ccccc2)cs1)C1CCCN(S(=O)(=O)c2cccc([N+](=O)[O-])c2)C1 (stereo unspecified) | -29.5 | 15.6 | -39.0 | 62.2* | -9.9 | 8.1 | 47.2*
Cc1ccc(CC2(OCCN(C)C)CCC(C(C)(C)C)CC2)cc1 (stereo unspecified) | · | · | · | 83.8* | · | · | 62.6*
CNC(=S)N1CCc2cc(OC)c(OC)cc2C1COc1ccc(OC)cc1 (stereo unspecified) | 12.6 | -0.1 | -2.9 | 3.9 | 10.9 | 5.4 | ·
COc1ccc(CNC(=O)/C=C/c2ccc(OCCCF)cc2)cc1 | · | 13.0 | -29.7 | 55.6* | -6.8 | -5.5 | 30.8
COc1cccc(CN2CC(C(=O)NCCSc3nnnn3C)CCC2=O)c1 (stereo unspecified) | -6.9 | -8.8 | 14.3 | -1.3 | · | 11.0 | ·
CN1CCN(c2c(/C=N/O)c3ccccc3n2C)CC1 | 10.1 | 1.8 | -5.4 | · | · | 5.1 | ·
CC(CC(=O)Nc1ccc2c(c1)c(=O)n(C)n2-c1ccc2ccccc2c1)C(F)(F)F (stereo unspecified) | · | · | · | 54.6* | · | · | 44.1*
NC(=O)c1cccc(-c2coc3c(C(=O)NC4CCCCC4)cccc23)c1 | · | · | · | -15.1 | · | · | ·
Cc1ccc([N+](=O)[O-])cc1S(=O)(=O)Nc1ccc(C(=O)N2CCN(C(=O)c3ccco3)CC2)cc1 | · | 10.7 | · | 0.8 | · | -7.3 | ·
C[C@H](CO)N1C[C@H](C)[C@@H](CN(C)Cc2ccc(-c3ccccc3)cc2)Oc2c(NC(=O)Cc3ccccc3)cccc2C1=O | · | 11.9 | · | 50.1* | · | 0.0 | 59.1*
COc1cccc(-c2nc(-c3ccc(NC(=O)Cc4ccccc4OC)cc3)no2)c1 | -6.8 | · | · | 50.7* | -20.8 | · | 55.1*
